Source: ChEMBL document CHEMBL1123391, “Synthesis and investigation of the beta-adrenoceptor agonist and platelet antiaggregatory properties of 1,7,8-trisubstituted 2,3,4,5-tetrahydro-1H-2-benzazepine analogues of trimetoquinol” (J Med Chem, 1986)
pIC50: −log10 of the molar value.

Tests used:
Format in all cases: functional, organism-based
Homo sapiens [1] = organism: Homo sapiens; assay: Inhibitory activity against thrombin (0.03 U/mL) induced aggregation in Human Platelets
Procedure, shortened: (§1)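 Washed platelets from drug-free (≥10 days) human volunteers, suspended in modified Tyrode's solution pH 7.4 at 3 × 10^8/mL. Compound preincubated 3 min at 37 °C before agonist addition. Aggregation read turbidometrically (Born method, Mustard modification) in a dual-channel aggregometer. Values mean ± SEM from four to six donors; tested up to 400 μM.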

Homo sapiens [2] = organism: Homo sapiens; assay: Inhibitory activity against phospholipase C (PLC 0.05 U/mL) induced aggregation in Human Platelets; procedure, shortened: as §1
Homo sapiens [3] = organism: Homo sapiens; assay: Inhibitory activity against endoperoxide (U-46,619 2 uM) induced aggregation in Human Platelets; procedure, shortened: as §1
Homo sapiens [4] = organism: Homo sapiens; assay: Inhibitory activity against thrombin (0.03 U/mL) induced aggregation in Human Platelets; NI is No Inhibitory activity up to a concentration of 400 uM; procedure, shortened: as §1
Homo sapiens [5] = organism: Homo sapiens; assay: Inhibitory activity against endoperoxide (U-46,619 2 uM) induced aggregation in Human Platelets; NI is No Inhibitory activity up to a concentration of 400 uM; procedure, shortened: as §1

SMILES	pIC50 (Homo sapiens [1])	pIC50 (Homo sapiens [2])	pIC50 (Homo sapiens [3])	IC50 (Homo sapiens [4])	IC50 (Homo sapiens [5])
COc1cc(C[C@@H]2NCCc3cc(O)c(O)cc32)cc(OC)c1OC [TRETOQUINOL]	4.30	4.30	4.96		
COc1cc(CC2NCCCc3cc(O)c(O)cc32)cc(OC)c1OC (configuration not stated)		4.52		No inhibition	No inhibition
COc1cc(CC2NCCCc3cc4c(cc32)OCO4)cc(OC)c1OC (configuration not stated)		5.52		No inhibition	No inhibition
COc1cc(C[C@H]2NCCc3cc(O)c(O)cc32)cc(OC)c1OC	3.82	3.76	6.85		
